Results from different studies.
Lines come from different studies, so protocols differ.
Target: Serine/threonine-protein kinase OSR1 (OXSR1, Homo sapiens, UniProt O95747)

Structure (SMILES)	test	setting	measurement	result
CC(C)S(=O)(=O)c1ccc2nccc(Nc3ccc4sc(C5CCCC5)nc4c3)c2c1	enzyme activity, inhibitor	1 µM	activity vs control	108%
CO[C@@H]1[C@H](N(C)C(=O)c2ccccc2)C[C@H]2O[C@]1(C)n1c3ccccc3c3c4c(c5c6ccccc6n2c5c31)C(=O)NC4	enzyme activity, inhibitor	1 µM	inhibition	24%
CCCCC(=O)Nc1ccc(-c2ccc3ncn(CCC)c(=O)c3c2)cn1	binding, competition with immobilised ligand	0.5 µM	remaining binding	100%
Cc1cc(O)c(-c2ccc([C@@H](C)CN(C)C)cc2)c2c1[nH]c(=O)c1sccc12	enzyme activity, inhibitor	0.1 µM	inhibition	6.5%
C[C@H]1CC[C@H](n2c3cnccc3c3cnc(Nc4ccc5c(n4)CCN(C(=O)CO)C5)nc32)CC1	cell-free assay	1 µM	remaining signal	100%
C=CC(=O)N1CCC([C@@H]2CCNc3c(C(N)=O)c(-c4ccc(Oc5ccccc5)cc4)nn32)CC1	enzyme activity, inhibitor	1 µM	inhibition	0%
Cc1ccc(NC(=O)c2ccnc(C(F)(F)F)c2)cc1-c1cc(OCCO)nc(N2CCOCC2)c1	binding	1 µM	remaining binding	89%
C#Cc1cc(-c2cc(Nc3nc(N[C@@H](C)c4ccc(F)cn4)ncc3Cl)n[nH]2)ccc1C=O	enzyme activity, inhibitor	0.2 µM	inhibition	18.2%
